Experimental data pooled from the literature.
Protocols differ between the studies behind these lines.
Target: Tyrosine-protein kinase Tec (TEC, Homo sapiens, UniProt P42680)
Residues used in one study (P42680 1-631): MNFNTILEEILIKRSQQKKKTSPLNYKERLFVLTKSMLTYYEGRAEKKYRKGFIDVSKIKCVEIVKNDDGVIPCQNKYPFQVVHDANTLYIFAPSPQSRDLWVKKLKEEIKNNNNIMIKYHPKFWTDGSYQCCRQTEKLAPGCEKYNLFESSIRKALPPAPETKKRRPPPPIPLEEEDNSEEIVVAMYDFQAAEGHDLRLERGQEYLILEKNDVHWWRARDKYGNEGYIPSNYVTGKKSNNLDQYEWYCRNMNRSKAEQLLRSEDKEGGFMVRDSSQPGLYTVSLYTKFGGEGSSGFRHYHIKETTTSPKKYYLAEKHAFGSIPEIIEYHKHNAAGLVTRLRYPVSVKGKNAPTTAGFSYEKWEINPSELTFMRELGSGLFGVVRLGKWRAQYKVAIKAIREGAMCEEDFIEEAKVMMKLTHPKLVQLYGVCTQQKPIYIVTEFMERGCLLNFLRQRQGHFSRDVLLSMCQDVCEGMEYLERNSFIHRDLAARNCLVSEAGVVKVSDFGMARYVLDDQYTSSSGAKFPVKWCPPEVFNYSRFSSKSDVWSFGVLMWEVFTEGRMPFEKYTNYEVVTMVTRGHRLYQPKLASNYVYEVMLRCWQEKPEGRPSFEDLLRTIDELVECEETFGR

SMILES	assay	conditions	remaining binding
CC1CCCN1c1nccc(-c2cnn3ncccc23)n1 (stereo not drawn)	binding	1 µM	100%
CCC(=O)N[C@H]1CC[C@@H](C(=O)N(C)c2ccc(-c3nc4ccccc4o3)cc2)C1	cell-free assay, competition with immobilised ligand	1 µM	100%
Cc1cnn2ncc(-c3ccnc(N(C)C)n3)c2c1	binding	1 µM	100%
c1cncc(-c2cccc(Nc3nccc(NC4CCCCC4)n3)c2)c1	binding, competition with immobilised ligand	10 µM	94%
O=C(NCCCN1CCOCC1)c1ccc(Nc2nccc(-c3cc4ccccc4s3)n2)cc1	binding, competition with immobilised ligand	1 µM	100%
O=C(Nc1c[nH]nc1C(=O)NC1CCNCC1)c1cc(F)cc(F)c1	binding, competition with immobilised ligand	1 µM	100%
C=CC(=O)N1CCC(C(=O)NCC(=O)N2CCN(c3nc(-c4cnc(N)nc4C(F)F)nc(N4CCOCC4)n3)CC2)CC1	binding, competition with immobilised ligand	1 µM	99%
COc1ncc2cc3ccccc3nc2c1C#N	binding, competition with immobilised ligand	5 µM	100%
C[C@@H]1CN(c2cc(-c3n[nH]c4ccc(OC5(C)CC5)cc34)ncn2)C[C@H](C)O1	cell-free assay, competition with immobilised ligand	0.1 µM	74%
N[C@H]1CCN(c2nccc(-c3cnn4ncccc34)n2)C1	binding	1 µM	100%
O=C(c1ccc(Nc2ncc(Cl)c(-c3cc4ccccc4s3)n2)cc1)N1CCC(N2CCCC2)CC1	binding, competition with immobilised ligand	1 µM	99%
C[C@@H](c1ccc(-n2cnc3c(N)ncnc32)cc1)N1CCc2nn(C)c(Cc3ccccc3)c2C1=O	binding, competition with immobilised ligand	0.1 µM	63%
O=C(c1ccc(Nc2nccc(-c3cc4ccccc4s3)n2)cc1)N1CCC(N2CCCC2)CC1	binding, competition with immobilised ligand	1 µM	100%
O=C(O)[C@H]1[C@H](Cn2nnc3ccccc3c2=O)CC[C@@H]1C(=O)c1ccc(OCCC2CCOCC2)cc1	binding, competition with immobilised ligand	1 µM	100%
CN(C)c1nccc(-c2cnc3ncccn23)n1	binding	1 µM	100%
CS(=O)(=O)c1cc(C2(NC(=O)c3cncc4c3cnn4-c3ccc(F)cc3)CC2)ccn1	cell-free assay, competition with immobilised ligand	1 µM	99%
COc1cnc(Nc2cccc(S(N)(=O)=O)c2)nc1N1CCN(c2ccccc2)C(=O)C1	binding, competition with immobilised ligand	1 µM	100%
C[C@@]1(Cc2ccc(C#N)cc2)C(=O)N(c2cc(Cl)cc(Cl)c2)c2ncc(C(=O)NC3(c4nc(C5CCC5)no4)CC3)n21	cell-free assay, competition with immobilised ligand	1 µM	92%
COc1ccnn2ncc(-c3ccnc(N(C)C)n3)c12	binding	1 µM	93%
O=c1nc(-c2ccccn2)sc2ccccc12	binding, competition with immobilised ligand	1 µM	82%
CN(c1nccc(-c2cnn3ncccc23)n1)C1CC1	binding	1 µM	100%
